Results collected from several papers.
Protocols differ between the studies behind these lines.
Target: Protein-tyrosine kinase 6 (PTK6, Homo sapiens, UniProt Q13882)

| SMILES | effect on | method | concentration | remaining binding |
| --- | --- | --- | --- | --- |
| Cc1cnc(Nc2ccc(C(=O)N3CCC(N4CCCC4)CC3)cc2)nc1-c1cc2ccccc2s1 | binding | competition with immobilised ligand | 1 µM | 26% |
| CS(=O)(=O)NCC[C@H](NC(=O)c1cncc2c1cnn2-c1ccc(F)cc1)c1ccnc(S(C)(=O)=O)c1 | cell-free assay | competition with immobilised ligand | 1 µM | 96% |
| CN(C)c1nccc(-c2cnc3ncccn23)n1 | binding |  | 1 µM | 92% |
| O=C(NCCCN1CCOCC1)c1ccc(Nc2ncc(Cl)c(-c3ccc(Cl)s3)n2)cc1 | binding | competition with immobilised ligand | 1 µM | 100% |
| CN(CCCC(F)(F)F)c1nccc(-c2cnn3ncccc23)n1 | binding |  | 1 µM | 97% |
| O=C1NC(c2ccccn2)Sc2ccccc21 (centres unmarked) | cell-free assay | competition with immobilised ligand | 1 µM | 100% |
| N[C@@H]1CCN(c2nccc(-c3cnn4ncccc34)n2)C1 | binding |  | 1 µM | 100% |
| CNC(=O)[C@@H]1CC[C@@H](n2c(-c3ccc4cnccc4c3)nc3ccc(C(=O)NCc4cccc(C(N)=O)c4)cc32)C1 | binding | competition with immobilised ligand | 1 µM | 100% |
| CN([C@@H]1CCc2c(CC(=O)O)c3cc(S(C)(=O)=O)ccc3n2C1)S(=O)(=O)c1ccc(F)cc1 | cell-free assay | competition with immobilised ligand | 1 µM | 92% |
| FC(F)(F)Oc1cccc(-c2cnc3ccc(-c4ccncc4)nn23)c1 | cell-free assay | competition with immobilised ligand | 5 µM | 86% |
| CN(C)c1nccc(-c2cnn3ncccc23)n1 | binding |  | 1 µM | 100% |
| C[C@@H](c1ccc(-n2cnc3c(N)ncnc32)cc1)N1CCc2nn(C)c(Cc3ccccc3)c2C1=O | binding | competition with immobilised ligand | 0.1 µM | 62% |
| CCN1CCN(Cc2ccc(C(=O)Nc3ccc(C)c(Oc4ccc5c(c4)CC(=O)N5)c3)cc2C(F)(F)F)CC1 | binding | competition with immobilised ligand | 1 µM | 100% |
| Cc1cnn2ncc(-c3ccnc(N(C)C)n3)c2c1 | binding |  | 1 µM | 100% |
| C[C@H](c1ccc(F)cc1)N(Cc1cccc(C(=O)O)c1)C(=O)c1cnc2ccccc2c1 | cell-free assay | competition with immobilised ligand | 1 µM | 83% |
| O=C(NCC1CCOCC1)c1n[nH]cc1NC(=O)c1c(F)cccc1F | binding | competition with immobilised ligand | 1 µM | 100% |
| CCc1ccccc1C(=O)Nc1n[nH]c2c(C)c(F)c(C3C(C#N)=C(C)N(C)C(C)=C3C#N)cc12 | cell-free assay | competition with immobilised ligand | 1 µM | 100% |
| C[C@H]1CCN(c2nccc(-c3cnn4ncccc34)n2)C1 | binding |  | 1 µM | 100% |
| COc1cc(-c2cn(C3CCc4c(F)cccc4N(CC(F)(F)F)C3=O)nn2)ccc1-n1cnc(C)c1 (centres unmarked) | cell-free assay | competition with immobilised ligand | 1 µM | 100% |
| O=C(NCCCN1CCOCC1)c1ccc(Nc2nccc(-c3cc4ccccc4s3)n2)cc1 | binding | competition with immobilised ligand | 1 µM | 79% |
